Experiment [1] has as its target Macrophage-stimulating protein receptor (Homo sapiens, UniProt Q04912). The experiment in a line: Inhibition of RON (unknown origin) using poly(Glu,Tyr) as substrate after 30 mins by HTRF assay. Summed up:
(§1)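 HTRF kinase assay on plates precoated with poly(Glu,Tyr) 4:1 (20 µg/mL). ATP was added as a 10 mM solution in 50 mM HEPES pH 7.0 buffer with DTT, MgCl2, MnCl2 and 0.1% NaN3. Compounds were in 1% DMSO, and purified kinase started the reaction (30 min, 25 °C). Streptavidin-XL665/TK antibody cryptate stopped it, read at 320/615 nm. Inhibition was scaled to enzyme and no-enzyme controls; IC50 from curves.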
(TR-FRET usually uses a lanthanide donor and a delayed reading to cut background.)

Experiment [2] addresses T1, Receptor-type tyrosine-protein kinase FLT3 (Homo sapiens, UniProt P36888).
T1 sequence (P36888 whole entry): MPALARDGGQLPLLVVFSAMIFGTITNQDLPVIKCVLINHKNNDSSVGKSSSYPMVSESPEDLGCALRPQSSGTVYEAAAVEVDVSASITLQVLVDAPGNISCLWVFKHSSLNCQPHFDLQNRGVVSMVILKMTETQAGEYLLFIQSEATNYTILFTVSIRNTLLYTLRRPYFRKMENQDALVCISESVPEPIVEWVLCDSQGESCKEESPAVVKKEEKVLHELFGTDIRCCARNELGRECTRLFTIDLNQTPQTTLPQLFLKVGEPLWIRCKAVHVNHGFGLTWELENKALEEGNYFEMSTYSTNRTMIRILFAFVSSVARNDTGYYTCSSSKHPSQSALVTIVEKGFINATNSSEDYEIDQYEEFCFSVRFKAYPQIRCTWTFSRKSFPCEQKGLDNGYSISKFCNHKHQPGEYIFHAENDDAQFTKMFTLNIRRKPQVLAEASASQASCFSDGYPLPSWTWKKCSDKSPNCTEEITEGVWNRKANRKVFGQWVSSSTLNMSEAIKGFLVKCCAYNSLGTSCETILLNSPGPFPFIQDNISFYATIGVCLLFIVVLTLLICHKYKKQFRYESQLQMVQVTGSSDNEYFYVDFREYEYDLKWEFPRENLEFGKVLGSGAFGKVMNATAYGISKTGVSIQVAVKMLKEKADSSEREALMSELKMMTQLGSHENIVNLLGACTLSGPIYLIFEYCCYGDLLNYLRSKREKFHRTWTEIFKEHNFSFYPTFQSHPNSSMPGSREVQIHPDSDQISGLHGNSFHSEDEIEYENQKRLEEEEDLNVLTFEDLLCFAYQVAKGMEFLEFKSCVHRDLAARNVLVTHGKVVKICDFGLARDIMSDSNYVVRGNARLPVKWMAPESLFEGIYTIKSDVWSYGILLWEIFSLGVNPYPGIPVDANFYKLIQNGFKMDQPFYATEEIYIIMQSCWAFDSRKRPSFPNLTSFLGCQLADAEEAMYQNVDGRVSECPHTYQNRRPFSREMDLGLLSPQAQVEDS
The experiment in a line: Inhibition of FLT-3 (unknown origin) using poly(Glu,Tyr) as substrate after 30 mins by HTRF assay. Summed up: as §1

Experiment [3] is described as follows: cells. Conditions: Homo sapiens, U-87 MG, 72 h.
The target of experiment [4] is Vascular endothelial growth factor receptor 2 (Homo sapiens, UniProt P35968). The experiment in a line: Inhibition of KDR (unknown origin) using poly(Glu,Tyr) as substrate after 30 mins by HTRF assay. Summed up:
as §1

The subject of experiment [5] is SMMC-7721. The experiment in a line: cells. As to conditions: Homo sapiens, SMMC-7721, 72 h.
Experiment [6] deals with Mast/stem cell growth factor receptor Kit (Homo sapiens, UniProt P10721). The experiment in a line: Inhibition of c-KIT (unknown origin) using poly(Glu,Tyr) as substrate after 30 mins by HTRF assay. Summed up: as §1
Experiment [7] concerns A549. The experiment in a line: Cytotoxicity against human A549 cells after 72 hrs by MTT assay. As to conditions: A549, 72 h. In kind it is functional, cell-based. A general note: Formazan colour is commonly taken as a measure of viable cells.
The test system of experiment [8] is MDA-MB-231. Briefly: Cytotoxicity against human MDA-MB-231 cells after 72 hrs by MTT assay. The experiment is classed as functional, cell-based. Conditions: MDA-MB-231, 72 h. Summed up:
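Cells were grown in MEM with 10% FBS. About 4×10^3 cells per well were seeded and incubated 24 h at 37 °C in 5% CO2. Compounds were then added at set final concentrations for 72 h. MTT (final 5 µg/mL) was added for 4 h at 37 °C, and formazan was dissolved in DMSO and read at 492 nm against a 630 nm reference. Each line was tested three times; IC50 is mean ± SD.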

Experiment [9] deals with Epidermal growth factor receptor (Homo sapiens, UniProt P00533). Briefly: Inhibition of EGFR (unknown origin) using poly(Glu,Tyr) as substrate after 30 mins by HTRF assay. Summed up:
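HTRF kinase assay with purified kinase protein on precoated poly(Glu,Tyr) 4:1 substrate (20 µg/mL). Buffer was 50 mM HEPES pH 7.0 with DTT, MgCl2, MnCl2 and 0.1% NaN3, plus ATP added from a 10 mM solution. Compounds were in 1% DMSO. Reaction ran 30 min at 25 °C and was stopped with Streptavidin-XL665 and TK antibody-cryptate. Read at 320/615 nm; % inhibition from max/min controls, IC50 from inhibition curves.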

Experiment [10] has as its system HT-29. Briefly: cells. Conditions: Homo sapiens, HT-29, 72 h.
Experiment [11] deals with MKN-45. Briefly: cells. Conditions: Homo sapiens, MKN-45, 72 h.
Experiment [12] deals with NCI-H460. The experiment in a line: cells. As to conditions: Homo sapiens, NCI-H460, 72 h.
The target in experiment [13] is Platelet-derived growth factor receptor alpha (Homo sapiens, UniProt P16234). Briefly: Inhibition of PDGFRalpha (unknown origin) using poly(Glu,Tyr) as substrate after 30 mins by HTRF assay. Summed up:
as §1

A value given as a limit tells only on which side of the number the result lay.

In general, IC50 refers to the concentration that gives 50% inhibition.

Chain of Vascular endothelial growth factor receptor 2 (P35968 whole entry): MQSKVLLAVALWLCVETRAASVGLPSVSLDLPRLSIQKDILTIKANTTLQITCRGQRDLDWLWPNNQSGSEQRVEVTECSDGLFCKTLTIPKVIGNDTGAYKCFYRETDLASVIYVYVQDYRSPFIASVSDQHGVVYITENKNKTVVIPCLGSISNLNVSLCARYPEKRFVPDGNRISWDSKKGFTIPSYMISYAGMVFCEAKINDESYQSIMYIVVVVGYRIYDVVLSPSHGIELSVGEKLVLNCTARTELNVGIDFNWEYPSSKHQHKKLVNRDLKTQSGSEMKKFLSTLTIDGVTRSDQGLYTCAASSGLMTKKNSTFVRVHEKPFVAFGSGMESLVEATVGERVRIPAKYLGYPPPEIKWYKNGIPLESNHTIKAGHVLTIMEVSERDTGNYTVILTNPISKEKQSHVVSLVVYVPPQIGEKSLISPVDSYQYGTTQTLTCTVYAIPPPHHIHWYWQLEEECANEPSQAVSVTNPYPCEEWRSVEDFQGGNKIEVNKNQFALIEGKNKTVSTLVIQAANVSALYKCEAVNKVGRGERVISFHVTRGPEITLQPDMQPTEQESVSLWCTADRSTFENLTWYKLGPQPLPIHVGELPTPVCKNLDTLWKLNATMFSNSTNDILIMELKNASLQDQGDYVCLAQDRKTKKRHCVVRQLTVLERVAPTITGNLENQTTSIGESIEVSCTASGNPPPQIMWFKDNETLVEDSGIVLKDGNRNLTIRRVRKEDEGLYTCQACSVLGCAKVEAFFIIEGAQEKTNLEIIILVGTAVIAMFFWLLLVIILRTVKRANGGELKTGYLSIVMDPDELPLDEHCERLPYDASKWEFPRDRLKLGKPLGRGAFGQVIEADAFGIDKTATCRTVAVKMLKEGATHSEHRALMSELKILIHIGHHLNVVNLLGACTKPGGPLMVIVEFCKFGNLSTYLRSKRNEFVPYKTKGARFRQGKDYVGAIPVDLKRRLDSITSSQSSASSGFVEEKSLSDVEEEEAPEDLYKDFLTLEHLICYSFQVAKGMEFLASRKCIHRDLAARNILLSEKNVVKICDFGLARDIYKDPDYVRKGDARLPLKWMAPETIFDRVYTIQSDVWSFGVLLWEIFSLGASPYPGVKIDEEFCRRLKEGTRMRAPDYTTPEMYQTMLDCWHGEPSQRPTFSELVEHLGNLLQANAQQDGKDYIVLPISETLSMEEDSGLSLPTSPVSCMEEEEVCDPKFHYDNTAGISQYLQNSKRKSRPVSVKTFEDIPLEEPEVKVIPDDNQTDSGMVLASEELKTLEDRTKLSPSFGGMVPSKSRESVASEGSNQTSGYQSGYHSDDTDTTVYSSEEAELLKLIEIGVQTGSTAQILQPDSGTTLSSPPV
Chain of Mast/stem cell growth factor receptor Kit (P10721 whole entry): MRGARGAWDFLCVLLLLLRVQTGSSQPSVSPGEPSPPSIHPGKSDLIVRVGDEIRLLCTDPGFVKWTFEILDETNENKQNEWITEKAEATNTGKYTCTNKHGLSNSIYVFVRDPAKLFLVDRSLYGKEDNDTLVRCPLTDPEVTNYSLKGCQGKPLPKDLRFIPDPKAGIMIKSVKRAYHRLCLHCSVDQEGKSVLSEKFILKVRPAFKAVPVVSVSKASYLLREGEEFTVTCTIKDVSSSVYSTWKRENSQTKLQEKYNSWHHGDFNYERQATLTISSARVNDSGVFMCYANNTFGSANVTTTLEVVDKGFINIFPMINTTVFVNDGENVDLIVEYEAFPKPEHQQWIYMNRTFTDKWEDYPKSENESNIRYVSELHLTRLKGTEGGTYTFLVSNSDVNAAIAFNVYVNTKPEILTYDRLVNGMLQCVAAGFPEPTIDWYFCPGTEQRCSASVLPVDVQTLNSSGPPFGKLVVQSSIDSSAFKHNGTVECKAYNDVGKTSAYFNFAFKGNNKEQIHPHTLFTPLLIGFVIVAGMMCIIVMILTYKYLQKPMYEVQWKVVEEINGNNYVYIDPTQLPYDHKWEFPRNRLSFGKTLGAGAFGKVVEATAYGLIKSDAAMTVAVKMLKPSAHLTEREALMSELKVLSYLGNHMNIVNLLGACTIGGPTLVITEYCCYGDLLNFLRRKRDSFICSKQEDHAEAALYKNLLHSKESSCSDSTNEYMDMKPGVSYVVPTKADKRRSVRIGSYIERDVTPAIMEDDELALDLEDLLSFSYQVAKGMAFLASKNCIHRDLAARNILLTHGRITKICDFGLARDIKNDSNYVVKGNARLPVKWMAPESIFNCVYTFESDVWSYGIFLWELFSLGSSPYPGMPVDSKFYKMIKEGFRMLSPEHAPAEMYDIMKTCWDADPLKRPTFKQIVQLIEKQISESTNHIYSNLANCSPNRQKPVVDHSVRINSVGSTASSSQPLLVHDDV
Chain of Platelet-derived growth factor receptor alpha (P16234 whole entry): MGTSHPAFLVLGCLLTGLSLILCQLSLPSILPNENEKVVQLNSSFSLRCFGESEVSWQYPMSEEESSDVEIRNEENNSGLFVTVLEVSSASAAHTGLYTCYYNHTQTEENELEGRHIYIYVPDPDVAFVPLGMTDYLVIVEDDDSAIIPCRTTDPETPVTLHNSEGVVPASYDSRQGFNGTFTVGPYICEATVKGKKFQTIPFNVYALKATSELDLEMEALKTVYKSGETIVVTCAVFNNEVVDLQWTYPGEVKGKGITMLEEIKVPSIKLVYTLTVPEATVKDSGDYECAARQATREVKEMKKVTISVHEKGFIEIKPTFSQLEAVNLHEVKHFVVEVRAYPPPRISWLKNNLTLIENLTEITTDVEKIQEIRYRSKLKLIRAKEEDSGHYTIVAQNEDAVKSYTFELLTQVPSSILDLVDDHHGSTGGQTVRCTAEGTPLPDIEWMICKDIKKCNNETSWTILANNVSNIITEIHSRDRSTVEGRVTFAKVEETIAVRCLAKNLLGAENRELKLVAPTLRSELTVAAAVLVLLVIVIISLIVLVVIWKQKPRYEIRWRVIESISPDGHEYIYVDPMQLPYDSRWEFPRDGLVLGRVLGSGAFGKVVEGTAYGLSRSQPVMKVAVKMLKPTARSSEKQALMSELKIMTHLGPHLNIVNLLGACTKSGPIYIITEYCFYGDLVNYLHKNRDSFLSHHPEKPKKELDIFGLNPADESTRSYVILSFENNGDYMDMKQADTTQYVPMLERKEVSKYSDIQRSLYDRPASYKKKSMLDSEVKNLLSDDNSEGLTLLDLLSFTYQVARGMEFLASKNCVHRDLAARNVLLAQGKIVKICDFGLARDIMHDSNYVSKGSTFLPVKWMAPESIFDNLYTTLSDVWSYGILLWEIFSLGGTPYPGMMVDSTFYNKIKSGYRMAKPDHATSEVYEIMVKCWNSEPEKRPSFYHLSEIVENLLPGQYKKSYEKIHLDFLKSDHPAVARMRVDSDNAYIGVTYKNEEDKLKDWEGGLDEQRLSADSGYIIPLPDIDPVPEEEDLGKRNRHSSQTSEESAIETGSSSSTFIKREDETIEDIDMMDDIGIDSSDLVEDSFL
Chain of Epidermal growth factor receptor (P00533 whole entry): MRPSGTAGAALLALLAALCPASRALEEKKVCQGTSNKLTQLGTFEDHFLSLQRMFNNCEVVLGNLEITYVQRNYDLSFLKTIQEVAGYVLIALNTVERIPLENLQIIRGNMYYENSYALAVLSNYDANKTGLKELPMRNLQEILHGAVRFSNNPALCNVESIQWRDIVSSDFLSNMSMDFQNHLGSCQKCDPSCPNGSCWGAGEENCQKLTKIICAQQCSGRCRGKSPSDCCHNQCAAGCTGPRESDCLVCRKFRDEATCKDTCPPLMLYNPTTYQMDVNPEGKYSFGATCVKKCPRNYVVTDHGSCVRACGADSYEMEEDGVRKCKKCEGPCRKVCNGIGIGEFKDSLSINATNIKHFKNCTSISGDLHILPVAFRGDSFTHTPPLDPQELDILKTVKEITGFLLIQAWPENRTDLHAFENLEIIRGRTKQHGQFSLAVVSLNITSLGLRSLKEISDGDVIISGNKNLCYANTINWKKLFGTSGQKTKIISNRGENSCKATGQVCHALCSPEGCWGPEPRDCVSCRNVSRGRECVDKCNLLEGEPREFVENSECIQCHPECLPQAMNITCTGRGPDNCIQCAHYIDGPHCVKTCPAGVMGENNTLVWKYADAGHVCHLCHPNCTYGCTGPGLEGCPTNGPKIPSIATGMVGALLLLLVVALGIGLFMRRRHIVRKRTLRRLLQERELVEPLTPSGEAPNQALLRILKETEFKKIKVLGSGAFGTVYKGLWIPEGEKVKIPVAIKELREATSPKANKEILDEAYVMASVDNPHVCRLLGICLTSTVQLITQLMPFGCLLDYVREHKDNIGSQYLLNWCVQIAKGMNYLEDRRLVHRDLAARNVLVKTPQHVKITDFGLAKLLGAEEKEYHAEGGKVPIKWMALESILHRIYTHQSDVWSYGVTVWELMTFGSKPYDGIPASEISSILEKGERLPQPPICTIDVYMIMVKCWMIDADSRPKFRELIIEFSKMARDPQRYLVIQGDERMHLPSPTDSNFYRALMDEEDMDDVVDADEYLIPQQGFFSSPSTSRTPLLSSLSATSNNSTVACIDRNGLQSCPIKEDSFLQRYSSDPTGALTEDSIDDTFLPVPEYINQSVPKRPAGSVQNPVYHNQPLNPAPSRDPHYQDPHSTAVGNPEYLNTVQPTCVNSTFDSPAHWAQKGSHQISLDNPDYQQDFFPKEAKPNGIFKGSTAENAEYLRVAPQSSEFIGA

For the compound `COc1cc2c(Oc3ccc(NC(=O)N/N=C/c4ccc(F)cc4F)cc3F)ccnc2cc1OCCCN1CCC(C)CC1`, the concentration for half-maximal inhibition (IC50) turned out to be 0.0187 µM in [1]; 0.38 µM in experiment [2]; 0.0097 µM in experiment [3]; 0.69 µM in [4]; 0.29 µM in experiment [5]; 0.23 µM in [6]. In addition, the IC50 is 0.08 µM in experiment [7]; 1.1 µM in experiment [8]; more than 100 µM in experiment [9]; 0.08 µM in experiment [10]; 0.51 µM in experiment [11]; 0.057 µM in experiment [12]. For the same compound, in experiment [13], inhibition was half-maximal at 0.39 µM (IC50).

For the origin of these results see ChEMBL document CHEMBL2417367 (Bioorg Med Chem, 2013).
